The values that follow come from ChEMBL document CHEMBL1157529, “Lantadenes and their esters as potential antitumor agents” (J Nat Prod, 2008).

One assay has as its system HeLa. Description: Cytotoxicity against human HeLa cells after 48 hrs by MTT assay. The class given is functional, cell-based. In short, it runs like this:
(§1)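 HL-60, HeLa, colon 502713 and A-549 cells grown in RPMI with 10% FBS, streptomycin and penicillin at 37 °C, 5% CO2. Cells (2 × […]/0.1 mL well) exposed 48 h to serial compound dilutions. MTT added for the final 4 h at 37 °C. Formazan extracted in DMSO and read at 540 nm. Mean and standard deviation of triplicate assays.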

The test system of a further assay is HL-60. Description: Cytotoxicity against human HL60 cells after 48 hrs by MTT assay. The format is functional, cell-based. The note with it: HL-60, 48 h. In short, it runs like this:
as §1

The subject of a further assay is A549. Nature of the assay: Cytotoxicity against human A549 cells after 48 hrs by MTT assay. The class given is functional, cell-based. To be noted: A549, 48 h. Put shortly: as §1
In general terms: Tetrazolium dyes change colour on reduction, which living cells bring about.

Assay [1] is described as follows: Cytotoxicity against human colon 502713 cells after 48 hrs by MTT assay. The note with it: Homo sapiens, 502713, 48 h. The format is functional, cell-based. Put shortly:
as §1

A short description of assay [2]: Inhibition of DMBA-induced/TPA-promoted carcinogenesis in Swiss albino mouse squamous cells assessed as incidence of skin papillomas administered orally 1 week before DMBA administration and continued for 20 weeks relative to DMPA/TPA treated control. The format is functional. In short, it runs like this:
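Female Swiss albino mice (LACCA, 6 weeks, 18-22 g), backs depilated. DMBA 100 nmol in 100 µL acetone applied topically for 2 weeks, then TPA 1.7 nmol in 100 µL acetone twice weekly for 18 weeks. Compounds given orally in water/carboxymethyl cellulose, starting 1 week before DMBA, for 20 weeks. n = 10 per group. Papilloma incidence, body weight and survival recorded.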

Assay [3] can be described thus: Inhibition of DMBA-induced/TPA-promoted carcinogenesis in Swiss albino mouse squamous cells assessed as survival rate administered orally 1 week before DMBA administration and continued for 20 weeks relative to DMPA/TPA treated control. The format is functional. Put shortly:
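Female Swiss albino mice (LACCA, 6 weeks, 18-22 g), depilated back; DMBA 100 nmol/100 µL acetone topically for 2 weeks, then TPA 1.7 nmol/100 µL acetone twice weekly for 18 weeks. Compounds given orally as suspension in water/carboxymethyl cellulose from 1 week before DMBA for 20 weeks, n = 10/group. Number of surviving animals recorded at 20 weeks.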

Values after ≈ are worked out from the molar mass of the structure shown.

On to `COC(=O)[C@@]12CC[C@]3(C)C(=CC[C@@H]4[C@@]5(C)CCC(=O)C(C)(C)[C@@H]5CC[C@]43C)[C@@H]1CC(C)(C)C[C@H]2OC(C)=O`, for which the IC50 (usually the concentration at which inhibition is half-maximal) turned out to be 36.2 µg/mL (≈ 68.7 µM) in the assay with HeLa, 37.3 µg/mL (≈ 70.8 µM) in the assay on HL-60, 36.8 µg/mL (≈ 69.9 µM) in the assay on A549 and 34.6 µg/mL (≈ 65.7 µM) in assay [1].
As for `CCC(=O)O[C@@H]1CC(C)(C)C[C@H]2C3=CC[C@@H]4[C@@]5(C)CCC(=O)C(C)(C)[C@@H]5CC[C@@]4(C)[C@]3(C)CC[C@@]12C(=O)OC`, the 50% inhibitory concentration (IC50) in the assay on HeLa was 26.4 µg/mL (≈ 48.8 µM); in the assay on HL-60, 24.2 µg/mL (≈ 44.7 µM); with A549, 28.4 µg/mL (≈ 52.5 µM); in assay [1] it was 22.4 µg/mL (≈ 41.4 µM). Moreover, in assay [2], the “inhibition (INH)” value worked out at 17.9%. The survival rate in assay [3] was determined as 80%.
As to `C/C=C(/C)C(=O)O[C@@H]1CC(C)(C)C[C@H]2C3=CC[C@@H]4[C@@]5(C)CCC(=O)C(C)(C)[C@@H]5CC[C@@]4(C)[C@]3(C)CC[C@@]12C(=O)O` [LANTADENE A], the IC50 stood at 23.3 µg/mL (≈ 42.1 µM) in the assay on HeLa, 19.8 µg/mL (≈ 35.8 µM) in the assay with HL-60, 21.8 µg/mL (≈ 39.4 µM) with A549 and 21.3 µg/mL (≈ 38.5 µM) in assay [1]. Also, in assay [2], the “inhibition (INH)” value came to 18.1%.
For `CCCC(=O)O[C@@H]1CC(C)(C)C[C@H]2C3=CC[C@@H]4[C@@]5(C)CCC(=O)C(C)(C)[C@@H]5CC[C@@]4(C)[C@]3(C)CC[C@@]12C(=O)O` the same measures were 22.8 µg/mL (≈ 42.2 µM), 21.6 µg/mL (≈ 39.9 µM), 27.1 µg/mL (≈ 50.1 µM), 25.2 µg/mL (≈ 46.6 µM) and 17.2%.
Regarding `CC(C)C(=O)O[C@@H]1CC(C)(C)C[C@H]2C3=CC[C@@H]4[C@@]5(C)CCC(=O)C(C)(C)[C@@H]5CC[C@@]4(C)[C@]3(C)CC[C@@]12C(=O)O`, the IC50 amounted to 43.6 µg/mL (≈ 80.6 µM) with HeLa, 41.2 µg/mL (≈ 76.2 µM) in the assay on HL-60, 44.2 µg/mL (≈ 81.7 µM) with A549 and 37.6 µg/mL (≈ 69.5 µM) in assay [1]. For the same molecule, in assay [3], the survival rate was 80%.
Consider `CC1(C)C[C@@H](O)[C@]2(C(=O)O)CC[C@]3(C)C(=CC[C@@H]4[C@@]5(C)CCC(=O)C(C)(C)[C@@H]5CC[C@]43C)[C@@H]2C1`, for which the IC50 is > 100 µg/mL in the assay on HeLa, < 100 µg/mL in the assay with HL-60, > 100 µg/mL with A549 and > 100 µg/mL in assay [1].
Consider `CC(=O)O[C@@H]1CC(C)(C)C[C@H]2C3=CC[C@@H]4[C@@]5(C)CCC(=O)C(C)(C)[C@@H]5CC[C@@]4(C)[C@]3(C)CC[C@@]12C(=O)O`, for which the IC50 with HeLa was determined as 37.3 µg/mL (≈ 72.7 µM); in the assay on HL-60, 38.5 µg/mL (≈ 75.1 µM); in the assay with A549, 36.8 µg/mL (≈ 71.8 µM); in assay [1] it was 34.4 µg/mL (≈ 67.1 µM).
In the case of `COC(=O)[C@@]12CC[C@]3(C)C(=CC[C@@H]4[C@@]5(C)CCC(=O)C(C)(C)[C@@H]5CC[C@]43C)[C@@H]1CC(C)(C)C[C@H]2OC(=O)C(C)C`, the concentration for half-maximal inhibition (IC50) in the assay with HeLa turned out to be 41.1 µg/mL (≈ 74.1 µM); in the assay with HL-60, 39.5 µg/mL (≈ 71.2 µM); with A549, 42.2 µg/mL (≈ 76.1 µM); in assay [1], 38.1 µg/mL (≈ 68.7 µM).
In the case of `COC(=O)[C@@]12CC[C@]3(C)C(=CC[C@@H]4[C@@]5(C)CCC(=O)C(C)(C)[C@@H]5CC[C@]43C)[C@@H]1CC(C)(C)C[C@H]2OC(=O)c1ccccc1`, the IC50 was 50.7 µg/mL (≈ 86.1 µM) in the assay on HeLa, 48 µg/mL (≈ 81.5 µM) in the assay on HL-60, > 100 µg/mL in the assay with A549 and > 100 µg/mL in assay [1].
As for `CC(=O)O[C@H]1C(=O)[C@@]2(C)[C@H]([C@H](OC(=O)c3ccccc3)[C@]3(O)C[C@H](OC(=O)[C@H](O)[C@@H](NC(=O)c4ccccc4)c4ccccc4)C(C)=C1C3(C)C)[C@]1(OC(C)=O)CO[C@@H]1C[C@@H]2O` [PACLITAXEL], the 50% inhibitory concentration (IC50) is > 3 µg/mL with HeLa, < 2 µg/mL with HL-60, < 2 µg/mL in the assay with A549 and < 2 µg/mL in assay [1].
`COC(=O)[C@@]12CC[C@]3(C)C(=CC[C@@H]4[C@@]5(C)CCC(=O)C(C)(C)[C@@H]5CC[C@]43C)[C@@H]1CC(C)(C)C[C@H]2O`: the IC50 was > 100 µg/mL in the assay with HeLa, 70.6 µg/mL (≈ 146 µM) in the assay with HL-60, 84.2 µg/mL (≈ 174 µM) in the assay on A549 and 72.4 µg/mL (≈ 149 µM) in assay [1].
As to `CCC(=O)O[C@@H]1CC(C)(C)C[C@H]2C3=CC[C@@H]4[C@@]5(C)CCC(=O)C(C)(C)[C@@H]5CC[C@@]4(C)[C@]3(C)CC[C@@]12C(=O)O`, the IC50 was determined as 28.6 µg/mL (≈ 54.3 µM) in the assay with HeLa, 26.4 µg/mL (≈ 50.1 µM) in the assay on HL-60, 29.6 µg/mL (≈ 56.2 µM) in the assay on A549 and 25.4 µg/mL (≈ 48.2 µM) in assay [1]. Also, the “inhibition (INH)” value in assay [2] is reported as 19.6%. For the same molecule, the survival rate in assay [3] is listed as 80%.
For `CCCC(=O)O[C@@H]1CC(C)(C)C[C@H]2C3=CC[C@@H]4[C@@]5(C)CCC(=O)C(C)(C)[C@@H]5CC[C@@]4(C)[C@]3(C)CC[C@@]12C(=O)OC`, the IC50 in the assay on HeLa was 20.1 µg/mL (≈ 36.2 µM); in the assay on HL-60, 19.3 µg/mL (≈ 34.8 µM); with A549, 22.4 µg/mL (≈ 40.4 µM); in assay [1], 21.1 µg/mL (≈ 38 µM). Also, the “inhibition (INH)” value in assay [2] was found to be 12.4%. The survival rate in assay [3] is reported as 80%.
`CC1(C)C[C@@H](OC(=O)c2ccccc2)[C@]2(C(=O)O)CC[C@]3(C)C(=CC[C@@H]4[C@@]5(C)CCC(=O)C(C)(C)[C@@H]5CC[C@]43C)[C@@H]2C1`: the concentration for half-maximal inhibition (IC50) with HeLa was 46.3 µg/mL (≈ 80.5 µM); in the assay with HL-60 it was 50.8 µg/mL (≈ 88.4 µM); with A549, > 100 µg/mL; in assay [1], 51.2 µg/mL (≈ 89.1 µM).
